Assay [1] relates to U-87 MG. Description: Antiproliferative activity against human U87 cells assessed as reduction in cell growth incubated for 4 days by cell-titer glo assay. The class given is functional, cell-based, U-87MG ATCC. The settings on record: 96 h. Summed up: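 Cells grown in RPMI1640 with 10% FBS, 2 mM glutamine and penicillin-streptomycin at 37 °C, 5% CO₂. Viability read as ATP by CellTiter-Glo luminescence. IC50 as mean ± SD from triplicate experiments.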

Assay [2] has as its system U-87MG ATCC. Put plainly: Induction of vacuolization in human U87 cells at 1 uM by microscopic analysis.
Assay [3] concerns NCI-H522. Description: Induction of vacuolization in human NCI-H522 cells at 100 nM by microscopic analysis. The class given is functional, cell-based.
The subject of assay [4] is SK-MEL-28. Put plainly: Induction of vacuolization in human SK-MEL-28 cells at 100 nM by microscopic analysis. The class given is functional, cell-based.
The test system of assay [5] is HepG2. Put plainly: Induction of vacuolization in human HepG2 cells at 100 nM by microscopic analysis. Format: functional, cell-based.
Assay [6] concerns HCT-15. Description: Induction of vacuolization in human HCT-15 cells at 100 nM by microscopic analysis. The class given is functional, cell-based.
In assay [7] the test system is OVCAR-3. Description: Induction of vacuolization in human OVCAR-3 cells at 100 nM by microscopic analysis. Format: functional, cell-based.
In assay [8] the test system is LNCaP. Description: Induction of vacuolization in human LNCaP cells at 100 nM by microscopic analysis. Format: functional, cell-based.
The test system of assay [9] is U-87MG ATCC. Description: Induction of vacuolization in human U87 cells at 31.6 nM incubated for 4 days by microscopic analysis. The class given is functional, cell-based. The settings on record: time 4.0 day. Summed up: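 Cytoplasmic vacuolization was first screened visually by microscope in U87 cells treated with each compound at 1. Positive compounds were then titrated down to 0.01. Each was scored by its minimal effective concentration: 5 if vacuoles were significant at 10 nM, 4 at 31.6 nM, and so on downward.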

The target in assay [10] is Vimentin (Homo sapiens) (UniProt P08670). Description: Binding affinity to vimentin in human U87 cells at 100 nM incubated for 2 hrs by MALDI-MS/MS analysis. Format: cell-based. The method, boiled down: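 Live U87 cells treated with the alkyne photoaffinity probe at 100 nM (DMSO control), then UV irradiated (315-385 nm, 30 min) through the flask bottom. Lysed in Hepes buffer pH 7.5 and click-reacted with biotin-N₃ (1 mM CuSO₄, 1 mM TCEP). Streptavidin-agarose enrichment, 10% SDS-PAGE separation, then LC-MS/MS identification.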

The subject of assay [11] is U-87MG ATCC. Description: Induction of methuosis in human U87 cells assessed as increase in number of cytoplasmic vacuoles at 10 nM measured after 24 hrs by […] staining based microscopic analysis. Format: functional, cell-based. The method, boiled down: (§1)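 U87 cells were cultured in RPMI1640 with 10% FBS at 37 °C, 5% CO₂, and compound-treated for 24 h across 0.01-10. Cytoplasmic vacuolization was imaged by microscopy, with time-lapse confocal tracking of vesicle movement, vacuole fusion, cell rounding and disintegration. Macropinocytic origin was checked by lucifer yellow uptake and by staining with ER and Golgi markers.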

For assay [12], the system named is U-87MG ATCC. Description: Induction of methuosis in human U87 cells assessed as macropinocytosis by measuring cytoplasmic vacuolization at 10 nM incubated for 24 hrs by […] staining based confocal microscopic analysis. Format: functional, cell-based. Summed up:
as §1

The subject of assay [13] is U-87MG ATCC. Description: Induction of methuosis in human U87 cells assessed as rounded cytoplasmic vacuoles at 10 nM measured after 24 hrs by […] staining based microscopic analysis. Format: functional, cell-based. The method, boiled down:
as §1

The subject of assay [14] is U-87MG ATCC. Put plainly: Induction of methuosis in human U87 cells assessed as increase in accumulation of small vesicles at 10 nM measured after 24 hrs by […] staining based microscopic analysis. Format: functional, cell-based. Summed up: as §1
The test system of assay [15] is U-87MG ATCC. Description: Induction of methuosis in human U87 cells assessed as increase in size of cytoplasmic vacuoles at 10 nM measured after 24 hrs by […] staining based microscopic analysis. The class given is functional, cell-based. Summed up: as §1
Assay [16] deals with U-87MG ATCC. Put plainly: Induction of methuosis in human U87 cells assessed as disintegrated cytoplasmic vacuoles at 10 nM measured after 24 hrs by […] staining based microscopic analysis. The class given is functional, cell-based. Summed up:
as §1

Assay [17] deals with U-87MG ATCC. Put plainly: Induction of methuosis in human U87 cells assessed as increase in intracellular vacuolization in para nuclear region at 10 nM measured < 2 hrs by microscopic analysis. Format: functional, cell-based. The settings on record: time hrs <2.

Calls of active or inactive are those of the source. No cut-off for these calls is given here.

Sequence of Vimentin (Homo sapiens) (P08670 whole entry): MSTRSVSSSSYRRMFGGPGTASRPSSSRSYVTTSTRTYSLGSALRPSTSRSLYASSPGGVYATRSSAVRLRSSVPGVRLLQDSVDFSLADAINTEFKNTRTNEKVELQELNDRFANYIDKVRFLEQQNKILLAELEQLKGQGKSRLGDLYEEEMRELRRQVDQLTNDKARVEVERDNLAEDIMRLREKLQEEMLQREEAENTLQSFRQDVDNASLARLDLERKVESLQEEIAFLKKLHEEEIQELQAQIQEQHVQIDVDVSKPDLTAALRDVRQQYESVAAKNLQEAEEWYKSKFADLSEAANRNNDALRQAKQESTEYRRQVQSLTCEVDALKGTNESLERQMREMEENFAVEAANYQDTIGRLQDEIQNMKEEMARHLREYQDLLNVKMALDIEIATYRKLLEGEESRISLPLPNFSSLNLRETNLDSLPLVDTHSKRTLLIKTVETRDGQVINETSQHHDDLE

Turning to `O=C(Nc1ccc(Cl)cc1)Nc1cccc(Nc2nc(/C=C/c3cccc(Cl)c3)nc(N3CCOCC3)n2)c1`, the half-inhibitory concentration (IC50) in [1] was 2200 nM. Also, in assay [2], the outcome was inactive.

Take `CN(C)C(=O)c1ccc(NC(=O)Nc2ccc(Nc3nc(/C=C/c4ccccc4)nc(N4CCOCC4)n3)cc2)cc1`: the concentration for half-maximal inhibition (IC50) in [1] amounted to 530 nM. The outcome in assay [2] was Active.

Consider `O=C(Nc1ccc(Cl)cc1)Nc1cccc(Nc2nc(/C=C/c3cccc([N+](=O)[O-])c3)nc(N3CCOCC3)n2)c1`, for which the 50% inhibitory concentration (IC50) in assay [1] turned out to be 3660 nM. In addition, the outcome in assay [2] was inactive.

As to `O=C(Nc1ccc(F)cc1)Nc1ccc(Nc2nc(/C=C/c3cccc(Cl)c3)nc(N3CCOCC3)n2)cc1`, in assay [1], the half-inhibitory concentration (IC50) is 1330 nM. The outcome in assay [2] was Active.

For `O=C(Nc1ccc(Cl)cc1)Nc1ccc(Nc2nc(/C=C/c3cccc([N+](=O)[O-])c3)nc(N3CCCC3)n2)cc1`, the 50% inhibitory concentration (IC50) in assay [1] came to 4470 nM. Also, the outcome in assay [2] was inactive.

On to `CN1CCN(c2nc(/C=C/c3cccc([N+](=O)[O-])c3)nc(Nc3ccc(NC(=O)Nc4ccc(Cl)cc4)cc3)n2)CC1`, for which the IC50 in assay [1] amounted to 1210 nM. The result in [2] was inactive.

Take `O=C(Nc1ccc(Cl)cc1)Nc1ccc(Nc2nc(/C=C/c3cccc([N+](=O)[O-])c3)nc(N3CCOCC3)n2)cc1`: the 50% inhibitory concentration (IC50) in [1] was 1710 nM. In addition, the outcome in [2], in assay [3], in [4], in [5], in assay [6] and in assay [7] was Active. The outcome in [8] was Active.

Consider `CN(C)CCNC(=O)c1ccc(NC(=O)Nc2ccc(Nc3nc(/C=C/c4ccccc4)nc(N4CCOCC4)n3)cc2)cc1`, for which the half-inhibitory concentration (IC50) in assay [1] is 2480 nM. The outcome in assay [2] was Active.

With `CN(C)CCCNC(=O)c1ccc(NC(=O)Nc2ccc(Nc3nc(/C=C/c4ccccc4)nc(N4CCOCC4)n3)cc2)cc1`, in assay [1], the half-inhibitory concentration (IC50) was 2310 nM. The result in assay [2] was Active.

Consider `CC1CCN(C(=O)c2ccc(NC(=O)Nc3ccc(Nc4nc(/C=C/c5ccccc5)nc(N5CCOCC5)n4)cc3)cc2)CC1`, for which the half-maximal inhibitory concentration (IC50) in [1] was 870 nM. Further, the result in [2] was Active.

On to `O=C(Nc1ccc(Nc2nc(/C=C/c3ccccc3)nc(N3CCOCC3)n2)cc1)Nc1ccc(C(=O)NCCN2CCCC2)cc1`, for which the half-maximal inhibitory concentration (IC50) in assay [1] amounted to 1430 nM. In addition, the result in assay [2] was Active.

For the molecule `O=C(Nc1ccc(Nc2nc(/C=C/c3ccc(Cl)cc3)nc(N3CCOCC3)n2)cc1)Nc1cccc(F)c1`, the IC50 in [1] is 4410 nM. The result in [2] was Active.

As to `O=C(Nc1ccc(F)cc1)Nc1ccc(Nc2nc(/C=C/c3ccc(Cl)cc3)nc(N3CCOCC3)n2)cc1`, the concentration for half-maximal inhibition (IC50) in assay [1] was 2500 nM. Besides, the outcome in assay [2] was Active.

In the case of `O=C(Nc1ccc(Cl)cc1)Nc1ccc(Nc2nc(/C=C/c3cccc([N+](=O)[O-])c3)nc(N3CC(O)C3)n2)cc1`, the 50% inhibitory concentration (IC50) in assay [1] came out at 1320 nM. Also, in [2], the result was inactive.

Turning to `O=C(Nc1ccc(Cl)cc1)Nc1cccc(Nc2nc(/C=C/c3ccccc3)nc(N3CCOCC3)n2)c1`, the IC50 in assay [1] was found to be 1000 nM. Moreover, the outcome in [2] was inactive.

For `O=C(Nc1ccc(F)cc1)Nc1ccc(Nc2nc(/C=C/c3ccccc3)nc(N3CCOCC3)n2)cc1`, in assay [1], the IC50 came out at 4750 nM. For the same molecule, the outcome in assay [2] was Active.

On to `CN1CCN(C(=O)c2ccc(NC(=O)Nc3ccc(Nc4nc(/C=C/c5ccccc5)nc(N5CCOCC5)n4)cc3)cc2)CC1`, for which, in assay [1], the concentration for half-maximal inhibition (IC50) came to 230 nM. For the same molecule, the outcome in [2] was Active.

Turning to `CN(C)c1nc(/C=C/c2cccc([N+](=O)[O-])c2)nc(Nc2ccc(NC(=O)Nc3ccc(Cl)cc3)cc2)n1`, the IC50 in assay [1] stood at 5120 nM. For the same molecule, the outcome in [2] was inactive.

In the case of `O=C(Nc1ccc(Nc2nc(/C=C/c3ccccc3)nc(N3CCOCC3)n2)cc1)Nc1ccc(C(=O)NCCN2CCCCC2)cc1`, the concentration for half-maximal inhibition (IC50) in assay [1] was found to be 1110 nM. Besides, the outcome in [2] was Active.

On to `C#CCCC1(CCNC(=O)c2ccc(NC(=O)Nc3ccc(Nc4nc(/C=C/c5ccccc5)nc(N5CCOCC5)n4)cc3)cc2)N=N1`, for which the outcome in assay [9] and in [10] was Active.

As for `O=C(Nc1ccc(F)cc1)Nc1ccc(Nc2nc(/C=C/c3cccc([N+](=O)[O-])c3)nc(N3CCOCC3)n2)cc1`, the IC50 in assay [1] came out at 1110 nM. For the same molecule, in assay [2], the result was Active.

As for `O=C(Nc1ccc(Cl)cc1)Nc1ccc(Nc2nc(/C=C/c3ccccc3)nc(N3CCOCC3)n2)cc1`, the result in assay [11], in assay [2], in [12], in [9], in [13] and in assay [14] was Active. Moreover, the result in [15], in [16] and in [17] was Active. Also, the 50% inhibitory concentration (IC50) in assay [1] is 4790 nM.

Regarding `O=C(Nc1ccc(Nc2nc(/C=C/c3ccccc3)nc(N3CCOCC3)n2)cc1)Nc1ccc(C(=O)NCCN2CCOCC2)cc1`, the IC50 in [1] turned out to be 550 nM. Moreover, the outcome in [2] was Active.

The record behind these values is ChEMBL document CHEMBL4732188, “SARs of a novel series of s-triazine compounds targeting vimentin to induce methuotic phenotype” (Eur J Med Chem, 2021).
